According to ChEMBL document CHEMBL3351733, “Inhibition of the lymphoid tyrosine phosphatase: the effect of zinc(II) ions and chelating ligand fragments on enzymatic activity” (Bioorg Med Chem Lett, 2014):
Calls of active or inactive are those of the source. No cut-off for these calls is given here.

Columns and labels:
[1] = molecular target: T1, Tyrosine-protein phosphatase non-receptor type 22 (Homo sapiens) (UniProt Q9Y2R2); assay: Inhibition of LYP (unknown origin) incubated for 30 mins at 25 degC before addition of DiFMUP substrate in presence of 5 uM zinc acetate; conditions: TDE = time-dependent effect
T1 sequence (whole entry): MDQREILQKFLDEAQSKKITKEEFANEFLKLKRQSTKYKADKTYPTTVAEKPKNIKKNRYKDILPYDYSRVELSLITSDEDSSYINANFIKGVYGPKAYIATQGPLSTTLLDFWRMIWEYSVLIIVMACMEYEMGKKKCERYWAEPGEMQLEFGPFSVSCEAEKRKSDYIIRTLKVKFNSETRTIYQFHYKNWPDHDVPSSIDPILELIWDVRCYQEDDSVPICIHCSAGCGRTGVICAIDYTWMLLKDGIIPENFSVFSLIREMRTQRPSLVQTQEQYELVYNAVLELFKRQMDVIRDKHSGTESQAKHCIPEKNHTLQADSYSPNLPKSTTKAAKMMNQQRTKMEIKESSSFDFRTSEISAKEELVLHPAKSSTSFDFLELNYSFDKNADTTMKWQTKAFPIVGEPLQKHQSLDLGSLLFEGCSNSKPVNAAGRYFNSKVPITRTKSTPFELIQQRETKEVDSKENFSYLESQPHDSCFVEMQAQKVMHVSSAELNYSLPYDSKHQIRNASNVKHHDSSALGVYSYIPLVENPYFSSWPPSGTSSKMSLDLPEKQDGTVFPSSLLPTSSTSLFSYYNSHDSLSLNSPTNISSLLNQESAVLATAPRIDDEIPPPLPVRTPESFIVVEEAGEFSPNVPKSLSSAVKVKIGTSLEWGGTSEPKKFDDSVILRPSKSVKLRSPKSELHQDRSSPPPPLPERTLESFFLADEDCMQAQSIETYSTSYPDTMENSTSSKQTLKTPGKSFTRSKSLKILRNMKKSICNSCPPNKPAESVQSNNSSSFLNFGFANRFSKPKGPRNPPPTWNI
Summary of the method: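 Fragment screen and follow-up dose-response run with 5 μM zinc acetate added to the LYP assay, alongside a parallel series without zinc.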

[2] = molecular target: T2, Tyrosine-protein phosphatase non-receptor type 22 (Homo sapiens, UniProt Q9Y2R2); assay: Inhibition of LYP (unknown origin) using DiFMUP substrate incubated for 2 hrs
T2 sequence (Q9Y2R2 whole entry): T1 sequence (whole entry)
Summary of the method: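 LYP preincubated with inhibitor for 0, 30, 60 and 120 min before activity was read, without added zinc. IC50 came from the dose-response after the 2 h incubation.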

[3] = molecular target: T3, Tyrosine-protein phosphatase non-receptor type 1 (Homo sapiens) (UniProt P18031); assay: Inhibition of PTP1B (unknown origin)
T3 sequence (whole entry): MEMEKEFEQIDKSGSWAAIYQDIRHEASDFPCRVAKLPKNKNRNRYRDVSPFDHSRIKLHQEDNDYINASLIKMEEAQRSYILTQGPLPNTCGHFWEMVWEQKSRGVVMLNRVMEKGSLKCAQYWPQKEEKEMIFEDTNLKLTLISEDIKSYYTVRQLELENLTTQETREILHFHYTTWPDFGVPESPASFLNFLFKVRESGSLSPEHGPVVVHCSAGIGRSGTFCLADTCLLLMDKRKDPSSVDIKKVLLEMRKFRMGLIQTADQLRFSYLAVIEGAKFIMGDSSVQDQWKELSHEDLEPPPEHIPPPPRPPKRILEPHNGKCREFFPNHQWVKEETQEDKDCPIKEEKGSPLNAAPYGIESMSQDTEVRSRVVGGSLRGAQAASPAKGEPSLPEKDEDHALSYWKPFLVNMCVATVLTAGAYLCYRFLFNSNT

[4] = molecular target: T4, Receptor-type tyrosine-protein phosphatase C (Homo sapiens) (UniProt P08575); assay: Inhibition of CD45 (unknown origin)
T4 sequence (whole entry): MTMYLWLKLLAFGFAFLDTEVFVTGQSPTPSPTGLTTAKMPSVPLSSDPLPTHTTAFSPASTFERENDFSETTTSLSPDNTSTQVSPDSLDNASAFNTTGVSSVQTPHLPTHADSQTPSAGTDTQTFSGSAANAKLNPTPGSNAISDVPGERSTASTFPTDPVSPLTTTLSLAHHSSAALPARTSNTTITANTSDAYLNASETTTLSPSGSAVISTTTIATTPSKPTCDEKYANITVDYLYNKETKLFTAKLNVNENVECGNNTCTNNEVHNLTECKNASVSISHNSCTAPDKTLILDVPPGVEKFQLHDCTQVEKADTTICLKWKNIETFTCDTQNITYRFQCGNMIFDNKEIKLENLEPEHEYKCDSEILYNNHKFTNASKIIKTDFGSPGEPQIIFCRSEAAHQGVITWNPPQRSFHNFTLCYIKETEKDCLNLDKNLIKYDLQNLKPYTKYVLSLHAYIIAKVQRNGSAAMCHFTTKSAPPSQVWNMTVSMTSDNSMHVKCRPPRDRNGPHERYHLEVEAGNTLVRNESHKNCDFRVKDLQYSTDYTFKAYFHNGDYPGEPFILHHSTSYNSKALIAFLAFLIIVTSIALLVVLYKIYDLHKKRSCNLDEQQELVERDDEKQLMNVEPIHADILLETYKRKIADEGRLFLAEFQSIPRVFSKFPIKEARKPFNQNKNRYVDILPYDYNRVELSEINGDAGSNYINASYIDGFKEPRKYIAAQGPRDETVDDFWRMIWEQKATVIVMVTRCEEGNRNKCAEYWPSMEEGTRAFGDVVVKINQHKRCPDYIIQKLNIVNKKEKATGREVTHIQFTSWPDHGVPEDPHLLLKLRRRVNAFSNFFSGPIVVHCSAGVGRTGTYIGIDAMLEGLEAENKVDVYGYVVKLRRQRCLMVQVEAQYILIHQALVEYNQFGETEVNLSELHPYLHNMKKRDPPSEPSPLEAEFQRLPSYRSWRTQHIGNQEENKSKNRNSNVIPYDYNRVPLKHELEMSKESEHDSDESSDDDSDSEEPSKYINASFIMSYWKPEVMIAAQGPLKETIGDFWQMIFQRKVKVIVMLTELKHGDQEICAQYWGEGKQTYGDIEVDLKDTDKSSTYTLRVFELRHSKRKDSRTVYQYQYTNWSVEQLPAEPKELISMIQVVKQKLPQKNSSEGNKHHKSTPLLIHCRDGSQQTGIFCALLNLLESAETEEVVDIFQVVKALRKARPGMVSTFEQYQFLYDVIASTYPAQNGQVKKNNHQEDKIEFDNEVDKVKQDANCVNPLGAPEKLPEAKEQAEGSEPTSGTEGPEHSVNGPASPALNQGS

[5] = Inhibition of YopH (unknown origin)
[6] = molecular target: T1, Tyrosine-protein phosphatase non-receptor type 22 (Homo sapiens); assay: Inhibition of LYP (unknown origin) at 20 to 100 uM incubated for 30 mins at 25 degC before addition of DiFMUP substrate
[7] = molecular target: T1, Tyrosine-protein phosphatase non-receptor type 22 (Homo sapiens); assay: Protection against 40 uM zinc-acetate-induced inhibition of LYP (unknown origin) at 80 uM incubated for 30 mins at 25 degC before addition of DiFMUP substrate

For `Oc1ccc2ccccc2c1O`, which inhibition [1] is on record?
Its inhibition is “tde”.

And the IC50 [2]?
Its IC50 is 2520 nM.

And the inhibition [3]?
The inhibition was “Active”.

What about the inhibition [4] of the same compound?
Its inhibition is “Active”.

And the inhibition [5]?
The inhibition was “Active”.

With `O=C(O)c1cccc(C(=O)O)n1` as the compound, how does the inhibition [6] read?
Its inhibition is “inactive”.

What about the Activity [7] of the same compound?
The Activity was “Active”.

With `O=C1C=Cc2ccccc2C1=O` [1,2-NAPHTHOQUINONE] as the compound, how does the IC50 [2] read?
Its IC50 is 1100 nM.

Which results are given for `Oc1ccc(Cl)c2cccnc12`?
inhibition [6]: inactive; Activity [7]: Active

What does the source list for `c1ccc(CNCc2ccccn2)nc1`?
inhibition [6]: inactive; Activity [7]: Active

For `O=C1C=C(O)C(=O)c2ccccc21` [LAWSONE], which IC50 [2] is on record?
Its IC50 is 5600 nM.
